Read-outs that look alike come from different tables or passages of the source. Marks after values point to notes of the source that are not given here. One block for each compound: values may come before it.
Experiments:
[1] = biological target: T1, tau (NFTs) (Homo sapiens, UniProt P10636); format: binding; conditions: 1 µmol/L compound, human AD slices, n = 3
Target sequence in this assay (P10636 623-708 limits assumed): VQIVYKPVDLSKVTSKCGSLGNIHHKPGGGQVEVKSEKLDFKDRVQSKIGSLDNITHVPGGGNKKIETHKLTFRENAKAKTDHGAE

[2] = biological target: Aβ fibrils; conditions: read-out: Ki for Aβ fibrils; reported values; ref [3],[13]; cited from earlier work
[3] = biological target: Aβ (Homo sapiens, UniProt P05067); assay: In vitro autoradiography binding inhibition of [11C]PiB on human AD brain slices
Chain of Aβ (P05067 672-711 limits assumed): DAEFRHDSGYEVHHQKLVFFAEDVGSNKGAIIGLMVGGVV

[4] = Plasma radiometabolite analysis; format: in vivo, mouse; conditions: normal mice
How it was run: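 NMRI mice under isoflurane (2.5% in O2) received about 3.7 MBq of 18F-labelled tracer via a lateral tail vein. They were decapitated at 2, 10, 30 or 60 min PI (n = 3/time point). EDTA blood was kept on ice and spun at 2330 ×g for 10 min. Plasma (0.5 mL) was spiked with 10 µg authentic unlabelled compound and run on C18 HPLC. Fractions were γ-counted for % intact tracer, reported as mean ± SD.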

[5] = biological target: NFTs; conditions: autoradiography on human AD brain tissue sections; ref [8],[11]; cited from earlier work
[6] = biological target: PHF tau (Homo sapiens, UniProt P10636); format: binding
Chain of PHF tau (P10636 623-695 limits assumed): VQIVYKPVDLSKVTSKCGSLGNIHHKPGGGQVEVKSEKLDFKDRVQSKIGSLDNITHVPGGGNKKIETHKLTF

[7] = Perfused brain radiometabolite analysis; format: in vivo, mouse; conditions: normal mice
[8] = Biodistribution in normal NMRI mice; format: in vivo, mouse; conditions: for %ID/g Blood / %ID/g Bone / %ID/g Brain / %ID/g Cerebellum / %ID/g Cerebrum / %ID/g Heart / %ID/g Kidneys / %ID/g Liver / %ID/g Lungs / %ID/g Muscle / %ID/g Pancreas / %ID/g Spleen: iv
How it was run: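 Healthy male NMRI mice (30-40 g) under 2.5% isoflurane in O2 received about 0.9 MBq of 18F-labelled tracer by tail vein. They were decapitated at 2, 10, 30 and 60 min PI (n = 4/time point). Blood and organs were weighed and γ-counted. Blood, bone and muscle were taken as 7%, 12% and 40% of body mass. Blood clearance was calculated as the 2 min to 60 min activity ratio.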

[9] = biological target: T1, tau (NFTs); format: binding
Target sequence in this assay (P10636 623-695 limits assumed): as above

[10] = biological target: amyloid plaques (Homo sapiens, UniProt P05067); format: binding
Chain of amyloid plaques (P05067 672-711 limits assumed): as the sequence (P05067 672-711 limits assumed) above

[11] = read-out: % Block ± SD of tracer binding

% Block ± SD of tracer binding ([1]; tracer 40 nmol/L [18F]T808): 93 ± 0.0%
SMILES: CNc1ccc(-c2ccc3ccccc3n2)cc1 [BF-158, N-Methyl-4-(quinolin-2-yl)benzenamine]
Ki [2]: > 5000 nM

% Block ± SD of tracer binding ([3]; 1 µmol/L compound, tracer 66 nmol/L [11C]PiB, human AD slices, n = 3): 17 ± 0.0%
inhibition at 1 µM [3, 11]: 17%
inhibition at 1 µM ([3]; read-out: Inhibition of [11C]PiB binding, summary statements): < 17%
% Block ± SD of tracer binding ([1]; tracer 7 nmol/L [18F]T808): 89 ± 0.0%
Mean % ± SD of intact tracer, plasma ([4]; 2 min after injection, n = 3): 65 ± 8%
Mean % ± SD of intact tracer, plasma ([4]; 2 min after injection, n = 3, listed as [^18F]T808): 65%
Mean % ± SD of intact tracer, plasma ([4]; 10 min after injection, n = 3): 34 ± 3%
Mean % ± SD of intact tracer, plasma ([4]; 30 min after injection, n = 3): 29 ± 3%
Mean % ± SD of intact tracer, plasma ([4]; 30 min after injection, n = 3, listed as [^18F]T808): 29%
Mean % ± SD of intact tracer, plasma ([4]; 60 min after injection, n = 3): 26 ± 12%
Ki [6]: 9.4 nM
Mean % ± SD of intact tracer, perfused brain ([7]; 10 min after injection, n = 3): 88 ± 2%
Mean % ± SD of intact tracer, perfused brain ([7]; 10 min after injection, n = 3, listed as [^18F]T808): 88%
Mean % ± SD of intact tracer, perfused brain ([7]; 60 min after injection, n = 3): 34 ± 10%
Mean % ± SD of intact tracer, perfused brain ([7]; 60 min after injection, n = 3, listed as [^18F]T808): 34%
%ID/g Blood ([8]; blood, 2 min PI): 1.8 ± 0.1 %ID/g
2/60 min activity ratio Blood (clearance from blood) ([8]; blood, 2 min to 60 min activity ratio): 2.7
%ID/g Blood ([8]; blood, 10 min PI): 2.0 ± 0.2 %ID/g
%ID/g Blood ([8]; blood, 30 min PI): 1.5 ± 0.1 %ID/g
%ID/g Blood ([8]; blood, 60 min PI): 0.7 ± 0.1 %ID/g
%ID/g Bone ([8]; 2 min PI): 2.6 ± 0.6 %ID/g
%ID/g Bone ([8]; 10 min PI): 4.2 ± 0.6 %ID/g
%ID/g Bone ([8]; 60 min PI): 9.2 ± 6.1 %ID/g
%ID/g Brain ([8]; brain, 2 min PI): 4.9 ± 0.5 %ID/g
2/60 min activity ratio Brain ([8]; brain, 2 min to 60 min activity ratio): 18.2
%ID/g Brain ([8]; brain, 10 min PI): 0.9 ± 0.3 %ID/g
%ID/g Brain ([8]; brain, 30 min PI): 0.4 ± 0.0 %ID/g
%ID/g Brain ([8]; brain, 60 min PI): 0.3 ± 0.0 %ID/g
%ID/g Cerebellum ([8]; 2 min PI): 5.2 ± 0.5 %ID/g
%ID/g Cerebellum ([8]; 10 min PI): 1.0 ± 0.6 %ID/g
%ID/g Cerebellum ([8]; 30 min PI): 0.6 ± 0.1 %ID/g
%ID/g Cerebellum ([8]; 60 min PI): 0.5 ± 0.2 %ID/g
%ID/g Cerebrum ([8]; 2 min PI): 4.9 ± 0.5 %ID/g
%ID/g Cerebrum ([8]; 10 min PI): 1.0 ± 0.1 %ID/g
%ID/g Cerebrum ([8]; 30 min PI): 0.4 ± 0.0 %ID/g
%ID/g Cerebrum ([8]; 60 min PI): 0.2 ± 0.0 %ID/g
%ID/g Heart ([8]; 2 min PI): 3.2 ± 0.4 %ID/g
%ID/g Heart ([8]; 10 min PI): 2.3 ± 0.3 %ID/g
%ID/g Heart ([8]; 30 min PI): 1.7 ± 0.0 %ID/g
%ID/g Heart ([8]; 60 min PI): 0.8 ± 0.1 %ID/g
%ID/g Kidneys ([8]; 2 min PI): 26.3 ± 1.7 %ID/g
%ID/g Kidneys ([8]; 10 min PI): 12.7 ± 1.7 %ID/g
%ID/g Kidneys ([8]; 30 min PI): 9.2 ± 2.3 %ID/g
%ID/g Kidneys ([8]; 60 min PI): 3.6 ± 1.7 %ID/g
%ID/g Liver ([8]; 2 min PI): 11.8 ± 2.4 %ID/g
%ID/g Liver ([8]; 10 min PI): 15.1 ± 1.6 %ID/g
%ID/g Liver ([8]; 30 min PI): 8.3 ± 1.2 %ID/g
%ID/g Liver ([8]; 60 min PI): 4.2 ± 0.7 %ID/g
%ID/g Lungs ([8]; 2 min PI): 4.8 ± 0.6 %ID/g
%ID/g Lungs ([8]; 10 min PI): 3.0 ± 0.3 %ID/g
%ID/g Lungs ([8]; 30 min PI): 1.8 ± 0.2 %ID/g
%ID/g Lungs ([8]; 60 min PI): 0.9 ± 0.2 %ID/g
%ID/g Muscle ([8]; 2 min PI): 1.5 ± 0.5 %ID/g
%ID/g Muscle ([8]; 10 min PI): 1.0 ± 0.2 %ID/g
%ID/g Muscle ([8]; 30 min PI): 0.8 ± 0.1 %ID/g
%ID/g Muscle ([8]; 60 min PI): 3.5 ± 5.5 %ID/g
%ID/g Pancreas ([8]; 2 min PI): 7.3 ± 2.4 %ID/g
%ID/g Pancreas ([8]; 10 min PI): 4.0 ± 2.0 %ID/g
%ID/g Pancreas ([8]; 30 min PI): 2.2 ± 0.5 %ID/g
%ID/g Pancreas ([8]; 60 min PI): 1.2 ± 0.3 %ID/g
%ID/g Spleen ([8]; 2 min PI): 16.6 ± 6.7 %ID/g
%ID/g Spleen ([8]; 10 min PI): 4.9 ± 0.6 %ID/g
%ID/g Spleen ([8]; 30 min PI): 2.4 ± 0.4 %ID/g
%ID/g Spleen ([8]; 60 min PI): 1.3 ± 0.3 %ID/g
% Block ± SD of tracer binding ([9]; 1 µmol/L compound, tracer 28 nmol/L [18F]T807, human AD slices, n = 3): 90 ± 10^b %
inhibition at 1 µM [9, 11]: 90%
Ki [10]: > 4400 nM
SMILES: FCCC1CCN(c2ccn3c(n2)nc2ccccc23)CC1 [T808, 2-[4-(2-fluoroethyl)piperidin-1-yl]pyrimido[1,2-a]benzimidazole]
Kd [5]: 22 nM
fold higher binding affinity for NFTs over Aβ [5]: 27 fold
